According to ChEMBL document CHEMBL1955763, “Antimicrobial activity of sulfonamides containing 5-chloro-2-hydroxybenzaldehyde and 5-chloro-2-hydroxybenzoic acid scaffold” (Eur J Med Chem, 2012):
Converted amounts (≈) assume the structure as drawn.

Legend:
Trichosporon asahii = assay: Antifungal activity against Trichosporon asahii 1188 after 24 hrs by broth microdilution method; type: functional; conditions: Trichosporon asahii, 1188, 24 h
Outline: (§1)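 Microdilution broth per CLSI M27-A3 (yeasts) or M38-A2 (moulds) in RPMI 1640 with glutamine, buffered to pH 7.0 with 0.165 mol MOPS. Compounds were in DMSO. Final inoculum was 5 × 10³ ± 0.2 CFU/mL. Other conditions matched the antibacterial assay, with MIC as IC₉₀ read visually and at 540 nm. Determined twice, in duplicate.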

[1] = tested on: Mycobacterium tuberculosis; assay: Antimycobacterial activity against Mycobacterium tuberculosis H37Rv 331/88 after 14 days; type: functional; conditions: H37Rv 331/88, 336 h
[2] = tested on: Mycobacterium tuberculosis; assay: Antimycobacterial activity against Mycobacterium tuberculosis H37Rv 331/88 after 21 days; type: functional; conditions: H37Rv 331/88, 504 h
Outline: (§2)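 Micromethod in Sula semisynthetic medium, with compounds added as DMSO solutions over a two-fold series from 1000 down to 1. Inoculum for M. avium 330/88 was a 10⁻⁵ dilution. Plates were incubated at 37 °C and MIC was read after 14 and 21 days.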

Mycobacterium avium [3] = assay: Antimycobacterial activity against isoniazid-, rifampicin-, ofloxacin-, ethambutol-resistant Mycobacterium avium 330/88 after 14 days; type: functional; conditions: 330/88, 336 h; outline: as §2
Mycobacterium avium [4] = assay: Antimycobacterial activity against isoniazid-, rifampicin-, ofloxacin-, ethambutol-resistant Mycobacterium avium 330/88 after 21 days; type: functional; conditions: 330/88, 504 h; outline: as §2
Mycobacterium kansasii [5] = assay: Antimycobacterial activity against Mycobacterium kansasii 235/80 after 7 days; type: functional; conditions: 235/80, 168 h
Outline: (§3)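 Micromethod MIC in Sula semisynthetic medium, with compounds added as DMSO solutions at […]. Incubation at 37 °C. Inocula: M. kansasii 235/80 at dilution 10⁻⁴, clinical isolate 6509/96 at 10⁻⁵.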

Mycobacterium kansasii [6] = assay: Antimycobacterial activity against Mycobacterium kansasii 235/80 after 14 days; type: functional; conditions: 235/80, 336 h; outline: as §3
Mycobacterium kansasii [7] = assay: Antimycobacterial activity against Mycobacterium kansasii 235/80 after 21 days; type: functional; conditions: 235/80, 504 h; outline: as §3
Mycobacterium kansasii [8] = assay: Antimycobacterial activity against Mycobacterium kansasii 6509/96 after 7 days; type: functional; conditions: 6509/96, 168 h; outline: as §3
Mycobacterium kansasii [9] = assay: Antimycobacterial activity against Mycobacterium kansasii 6509/96 after 14 days; type: functional; conditions: 6509/96, 336 h; outline: as §3
Mycobacterium kansasii [10] = assay: Antimycobacterial activity against Mycobacterium kansasii 6509/96 after 21 days; type: functional; conditions: 6509/96, 504 h; outline: as §3
Staphylococcus aureus [11] = assay: Antibacterial activity against Staphylococcus aureus CCM 4516/08 after 24 hrs by broth microdilution method; type: functional; conditions: CCM 4516/08, 24 h
Outline: (§4)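 Microdilution broth method modified from M07-A07, in Mueller-Hinton broth at pH 7.4 (±0.2). Compounds were dissolved in DMSO. Inoculum was made in sterile water to 0.5 McFarland (1.5 × 10⁸ CFU/mL). MIC was taken as IC₉₀, meaning ≥90% growth reduction versus the drug-free control. Growth was read visually and by absorbance at 540 nm.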

Staphylococcus aureus [12] = assay: Antibacterial activity against Staphylococcus aureus CCM 4516/08 after 48 hrs by broth microdilution method; type: functional; conditions: CCM 4516/08, 48 h
Outline: (§5)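 Broth microdilution modified from standard M07-A07 in Mueller-Hinton broth at pH 7.4 (±0.2). Compounds were dissolved in DMSO. Inoculum in sterile water was adjusted to 0.5 McFarland (1.5 × 10⁸ CFU/mL). MIC was taken as IC₉₀, i.e. ≥90% growth reduction versus control, read visually and spectrophotometrically at 540 nm.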

Staphylococcus aureus [13] = assay: Antibacterial activity against methicillin-resistant Staphylococcus aureus H 5996/08 after 24 hrs by broth microdilution method; type: functional; conditions: H 5996/08, 24 h; outline: as §4
Staphylococcus aureus [14] = assay: Antibacterial activity against methicillin-resistant Staphylococcus aureus H 5996/08 after 48 hrs by broth microdilution method; type: functional; conditions: H 5996/08, 48 h; outline: as §4
[15] = tested on: Staphylococcus epidermidis; assay: Antibacterial activity against methicillin-resistant Staphylococcus epidermidis H 6966/08 after 24 hrs by broth microdilution method; type: functional; conditions: H 6966/08, 24 h; outline: as §4
[16] = tested on: Staphylococcus epidermidis; assay: Antibacterial activity against methicillin-resistant Staphylococcus epidermidis H 6966/08 after 48 hrs by broth microdilution method; type: functional; conditions: H 6966/08, 48 h; outline: as §4
Escherichia coli = assay: Antibacterial activity against Escherichia coli CCM 4517 after 24 hrs by broth microdilution method; type: functional; conditions: CCM 4517, 24 h; outline: as §5
Klebsiella pneumoniae [17] = assay: Antibacterial activity against Klebsiella pneumoniae D 11750/08 after 24 hrs by broth microdilution method; type: functional; conditions: D 11750/08, 24 h; outline: as §5
Klebsiella pneumoniae [18] = assay: Antibacterial activity against ESBL-positive Klebsiella pneumoniae J 14368/08 after 24 hrs by broth microdilution method; type: functional; conditions: J 14368/08, 24 h; outline: as §5
Pseudomonas aeruginosa = assay: Antibacterial activity against Pseudomonas aeruginosa CCM 1961 after 24 hrs by broth microdilution method; type: functional; conditions: CCM 1961, 24 h; outline: as §5
Nakaseomyces glabratus = assay: Antifungal activity against Candida glabrata 20/I after 24 hrs by broth microdilution method; type: functional; outline: as §1
[19] = tested on: Trichophyton mentagrophytes; assay: Antifungal activity against Trichophyton mentagrophytes 445 after 24 hrs by broth microdilution method; type: functional; conditions: Trichophyton mentagrophytes, 445, 24 h
[20] = Selectivity ratio of IC50 for human HepG2 cell sto MIC100 for Mycobacterium kansasii 6509/96; type: functional
[21] = Selectivity ratio of IC50 for human HepG2 cell sto MIC90 for Staphylococcus aureus CCM 4516/08; type: functional
[22] = Selectivity ratio of IC50 for human HepG2 cell sto MIC100 for Mycobacterium kansasii 235/80; type: functional
HepG2 = assay: Cytotoxicity against human HepG2 cells after 24 hrs by MTS assay; type: cell-based; conditions: HepG2, 24 h
Outline: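 Hep G2 human liver cells (passage 3–4), 10 000 per well, in MEM with 1% glutamine, 10% fetal serum and 1% non-essential amino acids. Compounds were added from DMSO at eight increasing concentrations in quadruplicate. Exposure was 24 h at 37 °C in 5% CO₂, then MTS reagent for 1.5 h. Formazan was read at 490 nm and IC₅₀ derived as 50% of control viability.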

Enterococcus sp. = assay: Antibacterial activity against Enterococcus sp. J 14365/08 after 24 hrs by broth microdilution method; type: functional; conditions: J 14365/08, 24 h; outline: as §5
Aspergillus fumigatus = assay: Antifungal activity against Aspergillus fumigatus 231 after 24 hrs by broth microdilution method; type: functional; conditions: Aspergillus fumigatus, 231, 24 h; outline: as §1
Lichtheimia corymbifera = assay: Antifungal activity against Absidia corymbifera 272 after 24 hrs by broth microdilution method; type: functional; conditions: Lichtheimia corymbifera, 272, 24 h; outline: as §1
Candida albicans = assay: Antifungal activity against Candida albicans ATCC 44857 after 24 hrs by broth microdilution method; type: functional; conditions: ATCC 44857, 24 h; outline: as §1
Candida tropicalis = assay: Antifungal activity against Candida tropicalis 156 after 24 hrs by broth microdilution method; type: functional; conditions: Candida tropicalis, 156, 24 h; outline: as §1
Pichia kudriavzevii = assay: Antifungal activity against Candida krusei E58 after 24 hrs by broth microdilution method; type: functional; conditions: E58, 24 h; outline: as §1

Compound | MIC (Trichosporon asahii) [µM] | MIC [1] [µM] | MIC [2] [µM] | MIC (Mycobacterium avium [3]) [µM] | MIC (Mycobacterium avium [4]) [µM] | MIC (Mycobacterium kansasii [5]) [µM] | MIC (Mycobacterium kansasii [6]) [µM] | MIC (Mycobacterium kansasii [7]) [µM] | MIC (Mycobacterium kansasii [8]) [µM] | MIC (Mycobacterium kansasii [9]) [µM] | MIC (Mycobacterium kansasii [10]) [µM] | MIC (Staphylococcus aureus [11]) [µM] | MIC (Staphylococcus aureus [12]) [µM] | MIC (Staphylococcus aureus [13]) [µM] | MIC (Staphylococcus aureus [14]) [µM] | MIC [15] [µM] | MIC [16] [µM] | MIC (Escherichia coli) [µM] | MIC (Nakaseomyces glabratus) [µM] | MIC [19] [µM] | also measured
O=S(=O)(Nc1ncccn1)c1ccc(/N=C/c2cc(Cl)ccc2O)cc1 | 62.5 (≈ 24.3 µg/mL) | 125 (≈ 48.6 µg/mL) | 250 (≈ 97.2 µg/mL) | 125 (≈ 48.6 µg/mL) | 125 (≈ 48.6 µg/mL) | 8 (≈ 3.11 µg/mL) | 16 (≈ 6.22 µg/mL) | 32 (≈ 12.4 µg/mL) | 16 (≈ 6.22 µg/mL) | 32 (≈ 12.4 µg/mL) | 32 (≈ 12.4 µg/mL) | 250 (≈ 97.2 µg/mL) | 250 (≈ 97.2 µg/mL) | 125 (≈ 48.6 µg/mL) | 125 (≈ 48.6 µg/mL) | > 500 | > 500 | 62.5 (≈ 24.3 µg/mL) | 125 (≈ 48.6 µg/mL) |  | MIC (Klebsiella pneumoniae [17]): 500 µM (≈ 194 µg/mL); MIC (Klebsiella pneumoniae [18]): 500 µM (≈ 194 µg/mL); MIC (Pseudomonas aeruginosa): ≥ 500 µM
Cc1cc(C)nc(NS(=O)(=O)c2ccc(NC(=O)c3cc(Cl)ccc3O)cc2)n1 | 125 (≈ 54.1 µg/mL) | 125 (≈ 54.1 µg/mL) | 125 (≈ 54.1 µg/mL) | 32 (≈ 13.9 µg/mL) | 62.5 (≈ 27.1 µg/mL) | 16 (≈ 6.93 µg/mL) | 32 (≈ 13.9 µg/mL) | 62.5 (≈ 27.1 µg/mL) | 16 (≈ 6.93 µg/mL) | 62.5 (≈ 27.1 µg/mL) | 62.5 (≈ 27.1 µg/mL) | 15.6 (≈ 6.76 µg/mL) | 15.6 (≈ 6.76 µg/mL) | 15.6 (≈ 6.76 µg/mL) | 31.2 (≈ 13.5 µg/mL) | 31.2 (≈ 13.5 µg/mL) | 250 (≈ 108 µg/mL) |  |  | 125 (≈ 54.1 µg/mL) | Ratio [20]: 5.4; Ratio [21]: 10.8; Ratio [22]: 5.4; IC50 (HepG2): 337 µM; MIC (Enterococcus sp.): 125 µM (≈ 54.1 µg/mL)
Cc1cc(NS(=O)(=O)c2ccc(NC(=O)c3cc(Cl)ccc3O)cc2)no1 | 500 (≈ 204 µg/mL) | 125 (≈ 51 µg/mL) | 250 (≈ 102 µg/mL) | 62.5 (≈ 25.5 µg/mL) | 125 (≈ 51 µg/mL) | 8 (≈ 3.26 µg/mL) | 16 (≈ 6.53 µg/mL) | 16 (≈ 6.53 µg/mL) | 8 (≈ 3.26 µg/mL) | 8 (≈ 3.26 µg/mL) | 8 (≈ 3.26 µg/mL) | 125 (≈ 51 µg/mL) | 125 (≈ 51 µg/mL) | 15.6 (≈ 6.37 µg/mL) | 31.2 (≈ 12.7 µg/mL) | > 500 | > 500 | 250 (≈ 102 µg/mL) | 500 (≈ 204 µg/mL) | 500 (≈ 204 µg/mL) | MIC (Aspergillus fumigatus): 500 µM (≈ 204 µg/mL); MIC (Lichtheimia corymbifera): 500 µM (≈ 204 µg/mL); MIC (Candida albicans): 500 µM (≈ 204 µg/mL); MIC (Candida tropicalis): 500 µM (≈ 204 µg/mL); MIC (Pichia kudriavzevii): 500 µM (≈ 204 µg/mL)
